OX1R antag-1 – human HCRTR1 antagonism | CHO/OX1R cells, Fluo-8 calcium fluorescence, orexin A | hit rate 0.43% among 330,000 | O43613 | inhibition, % at 5 µM | AID 434989;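 active means inhibition above its plate's threshold, mean inhibition of all tested compounds on the plate plus 3 SD, cut at about 37% in these data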;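 further: 0% = orexin A challenge wells and 100% = SB-334867-A antagonist wells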
Target sequence (O43613 whole entry, looked up): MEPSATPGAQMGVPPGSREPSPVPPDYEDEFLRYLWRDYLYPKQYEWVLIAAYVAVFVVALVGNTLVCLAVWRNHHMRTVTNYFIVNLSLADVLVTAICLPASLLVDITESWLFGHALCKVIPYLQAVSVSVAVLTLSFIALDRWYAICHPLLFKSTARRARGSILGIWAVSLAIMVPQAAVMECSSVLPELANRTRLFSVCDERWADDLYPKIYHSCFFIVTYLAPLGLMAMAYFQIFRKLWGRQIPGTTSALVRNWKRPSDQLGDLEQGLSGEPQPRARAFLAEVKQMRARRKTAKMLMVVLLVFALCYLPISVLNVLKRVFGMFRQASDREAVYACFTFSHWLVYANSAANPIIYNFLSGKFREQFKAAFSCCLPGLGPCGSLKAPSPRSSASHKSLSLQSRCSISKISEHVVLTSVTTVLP
TAAR1 antagonist – human TAAR1 antagonism; CHO RD-HGA16 TAAR1, Fluo-8 calcium fluorescence, antagonist; inhibition, % at 3 µM; hit rate 1.5% among 360,000;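 active means inhibition above a per-plate cutoff, the mean inhibition of test compounds on that plate plus 3 SD, cut at about 49% in these data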;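 further: 0% = DMSO plus EC80 beta-PEA response and 100% = DMSO alone without agonist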
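System: CHO RD-HGA16 cells bearing hTAAR1. Reagent: EC80 β-phenethylamine stimulus. Schedule: seeding 17-24 h prior, 75-min 37 °C, 30-min RT dye loading. Signal: Fluo-8 intracellular calcium dye fluorescence, real-time kinetic reads. Read-out: % inhibition from peak post-agonist over basal fluorescence ratio. Benchmarks: vehicle wells and EC80 agonist wells. Replicates: n of 1.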
GPR7 antag – human neuropeptides B/W receptor 1 antagonism | P48145 | GPR7-expressing cells, fluorescence antagonist assay | inhibition, % at 4.4 µM | hit rate 1.1% among 290,000; in the data active means inhibition above about 16%, passing the limit was not always enough;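 further: cells stimulated with the agonist NPW; 0% = agonist with vehicle and 100% = vehicle without agonist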
CHO parental Ca – signal in parental CHO cells, OX1R antagonist counter-screen | parental CHO-K1, ATP-induced calcium, Fluo-8 fluorescence | inhibition, % at 5.6 µM | hit rate 0.63% among 330,000 | AID 463079;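 active means inhibition above that plate's mean sample inhibition plus 3 SD, cut at about 26% in these data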;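 further: 0% = ATP-challenged DMSO wells and 100% = DMSO wells without ATP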
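Measured by: calcium-sensitive Fluo-8 fluorescence / Test system: CHO parental line / Controls: ATP-challenged DMSO wells low, unchallenged DMSO wells high / Measure: % inhibition / Compound: single nominal dose of 5.6 µM per compound / Replicates: single well per compound, no replicates / Reagent: ATP as calcium-mobilizing challenge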
OX1R antag-2 – antagonists of human orexin 1 receptor (OX1R). O43613. OX1R-expressing cells, FRET antagonist read-out. inhibition, % at 6.6 µM. hit rate 1.8% among 330,000. AID 485270; in the data active means inhibition mostly above about 38%, no sharp cut-off; inactive means mostly below about 40%;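 further: 0% = agonist challenge alone and 100% = reference antagonist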
TAAR1 agonist – agonists of human TAAR1; Q96RJ0; CHO RD-HGA16 TAAR1, Fluo-8 calcium fluorescence; vehicle wells 0%, saturating PEA agonist 100%; activation, % at 3 µM; hit rate 0.99% among 360,000; AID 624467;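 active means activation above the mean activation of all test compounds in the run plus 3 SD, cut at about 38% in these data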
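Repeats: no replicates (n 1) | Material: CHO-derived RD-HGA16 cells with stable Gα16 and human TAAR1 | Technique: Kinetic Fluo-8 calcium fluorescence | Schedule: 17-24 h seeding, 75 min 37 °C dye, 30 min RT | Evaluation: % activation from peak over basal fluorescence ratio, DMSO-to-PEA scaled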
nonsel antag count – nonselective antagonism, TAAR1 counter-screen. counterscreen cell line, calcium fluorescence, antagonist mode. AID 651780. hit rate 77% among 2,400. shares compounds with TAAR1 antagonist. inhibition, % at 3 µM; in the data active means inhibition above about 22%;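 further: CHO-Ga16 host cells stimulated with ATP at an EC80 level; 0% = agonist EC80 plus vehicle and 100% = vehicle without agonist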
TAAR1 ant conf – human TAAR1 antagonism, confirmed | shares compounds with TAAR1 antagonist | TAAR1-expressing cells, fluorescence antagonist read-out | inhibition, % at 3 µM | hit rate 40% among 2,400 | AID 651785; in the data active means inhibition above about 49%;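 further: CHO-Ga16 host cells challenged with agonist PEA near its EC80; 0% = agonist at EC80 plus vehicle and 100% = vehicle with no agonist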
Ga16 ag counter – nonselective Ga16 agonism, counter-screen; shares compounds with TAAR1 antagonist; Ga16-expressing cells, calcium fluorescence, agonist counterscreen; activation, % at 3 µM; hit rate 18% among 2,400; AID 651953; in the data active means activation above about 12%;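 further: 0% = vehicle wells and 100% = saturating stimulus response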
TAAR1 ag counter – TAAR1 agonism, antagonist counter-screen. shares compounds with TAAR1 antagonist. hTAAR1 cell line, fluorescence activation, agonist mode. activation, % at 3 µM. hit rate 2% among 2,400; in the data active means activation above about 37%;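 further: CHO cells stably expressing TAAR1 with calcium dye readout; 0% = DMSO vehicle and 100% = full agonist response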
Numbers without * were called inactive; . = no result shown. Hits are enriched below; roughly 4.6% of the tested compounds scored in any of these assays.

SMILES	OX1R antag-1	TAAR1 antagonist	GPR7 antag	CHO parental Ca	OX1R antag-2	TAAR1 agonist	nonsel antag count	TAAR1 ant conf	Ga16 ag counter	TAAR1 ag counter
O=C(CN1CCN(c2ccccn2)CC1)Nc1ccccc1C(=O)Nc1ccccc1	-20	65*	.	-19	12	10	27*	44	7	6
O=C1/C(=C/Nc2cccc([N+](=O)[O-])c2)CCc2ccccc21	-42	51*	-9	-26	11	0	13	24	1	-5
O=C(CSc1n[nH]c(=O)n1C1CC1)Nc1cc(Cl)ccc1Oc1ccccc1	20	79*	8	33*	48	21	47*	66*	14*	13
CC(=O)c1cc(Cl)ccc1OCc1cccc(S(=O)(=O)N2CCOCC2)c1	-2	91*	.	15	30	14	35*	55*	13*	9
O=C(NC(Cc1ccccc1)C(=O)O)c1ccccc1 (centres undefined)	-5	-3	2	-5	7	3	.	.	.	.
Cc1ccc(S(=O)(=O)Nc2cccc(C(=O)N3CCN(c4ccccc4O)CC3)c2)cc1F	-25	61*	.	-1	9	20	24*	42	9	10
COc1ccc(C(=O)C2CCCN(Cc3cccn3-c3ccccn3)C2)c(OC)c1 (centres undefined)	-18	2	14	-7	16	11	.	.	.	.
CN1CCN(c2ncnc3c2c(-c2ccccc2)cn3-c2ccc(F)cc2)CC1	6	60*	5	-14	0	10	11	53*	9	28
C=CCOc1cccc(/C=N/NC(=O)C(OC)c2ccccc2)c1 (centres undefined)	-19	23	2	-13	15	2	.	.	.	.
CCN(CC)C(=O)c1cccc(-c2csc(C(C)(O)c3ccccc3)n2)c1 (centres undefined)	.	30	.	.	.	9	.	.	.	.
Oc1ccccc1OCCOc1ccccc1OCCOc1ccccc1O	20	79*	0	13	16	10	35*	55*	9	9
O=C(NC(Cc1ccccc1)C(=O)N1CCc2ccccc2C1)c1ccccc1 (centres undefined)	-22	55*	-2	-31	25	8	26*	46	7	5
C[C@@]12CC(=O)NC1N(C(=O)c1cccc(C(F)(F)F)c1)C(c1ccccc1O)C2 (some centres undefined)	-11	-14	1	-12	-3	3	.	.	.	.
O=C(NCCc1c[nH]c2ccccc12)/C(=C\c1cccnc1)NC(=O)c1ccccc1Br	-27	63*	-4	-23	23	16	31*	53*	8	7
Cc1ccc(S(=O)(=O)NCC(C)NC(=O)CN2CCOCC2)cc1 (centres undefined)	-12	13	-10	12	13	-1	.	.	.	.
CN(Cc1ccccc1)C(=O)c1ncn(Cc2ccccc2)c1C(=O)N(C)Cc1ccccc1	-8	64*	.	-24	24	29	29*	56*	12*	9
CCOC(=O)c1ccc(Nc2nc(N3CCOCC3)nc(N3CCOCC3)n2)cc1	-7	-16	-13	-14	3	-1	.	.	.	.
CCOC(=O)C1CCCN(C(=O)c2cc(-c3ccco3)nc3ccccc23)C1 (centres undefined)	-13	0	.	-19	12	4	.	.	.	.
CN(Cc1ccc(F)cc1)C(=O)C(Cc1ccccc1)NC(=O)c1ccccc1 (centres undefined)	-20	67*	.	-24	41	9	27*	55*	9	7
C=CC[C@@H](CC(=O)N[C@@H](CO)Cc1ccccc1)C(=O)NC[C@H](OC(=O)[C@@H](CC=C)Cc1ccc(F)cc1)c1ccccc1	7	63*	.	-18	12	20	32*	54*	10	11
COc1ccc(N2CCN(c3nc(Cl)nc(Nc4ccc(F)cc4)n3)CC2)cc1	-28	78*	-9	-15	1	2	27*	51*	10	17
CC1(c2nnnn2Cc2ccccc2)CCC(=O)N1CCCN1CCOCC1 (centres undefined)	.	6	.	.	.	2	.	.	.	.
O=C(Cc1nnc(NC(=O)c2cccc([N+](=O)[O-])c2)s1)NCc1ccccc1	10	-17	-6	-2	1	2	.	.	.	.
COc1ccccc1N1CCN(C(=O)c2oc3ccc(F)cc3c2C)CC1	-11	53*	-9	-8	5	12	26*	51*	7	7
COc1ccc(/C=N/NC(=O)c2ccc(COc3cccc4cccnc34)cc2)cc1OC	-27	54*	-11	-23	50	10	27*	44	6	3
SMILES	OX1R antag-1	TAAR1 antagonist	GPR7 antag	CHO parental Ca	OX1R antag-2	TAAR1 agonist	nonsel antag count	TAAR1 ant conf	Ga16 ag counter	TAAR1 ag counter
Cc1ccc(S(=O)(=O)N(C)Cc2ccc(C(=O)N/N=C/c3ccc(OC(F)F)cc3)cc2)cc1	-15	24	5	-5	7	3	.	.	.	.
CCC(CC)NC(=O)CCc1nc2ccccc2c(=O)[nH]1	8	-4	-6	0	14	12	.	.	.	.
COc1ccc(C(CC(=O)N2CCCCC2)c2c(O)cc(OC)cc2OC)cc1 (centres undefined)	-14	-6	.	-15	14	4	.	.	.	.
Clc1ccc(CNC2CCN(Cc3ccccc3)CC2)cc1	-27	-2	20	-4	11	1	.	.	.	.
c1ccc(Oc2nnc(-c3cccs3)c3ccccc23)cc1	-16	4	-7	20	13	0	.	.	.	.
COc1ccc(-c2cc(C(=O)NCC3CCCO3)c3ccccc3n2)cc1 (centres undefined)	-23	11	-17	-22	26	8	.	.	.	.
COc1cc(/C=C2/C(=N)N3C=CSC3=NC2=O)ccc1OCCCOc1c(C)cccc1C	-16	44	-1	-19	-1	0	.	.	.	.
COc1cccc2sc(Nc3nnc(-c4ccc(F)cc4)o3)nc12	-4	4	-18	12	10	10	.	.	.	.
O=C(NCCCN1CCOCC1)c1ccccc1N1C(=O)[C@@H]2Cc3c([nH]c4ccccc34)C(c3ccc(F)cc3)N2C1=O (some centres undefined)	-21	73*	-6	-20	1	12	26*	41	6	7
CN(C)c1ccc(NC(=O)Nc2cccc(Cl)c2)cc1	-6	43	-6	-4	27	31	.	.	.	.

Bioassay records from PubChem BioAssay.
